This note sets out measurements from ChEMBL document CHEMBL3085721, “Nonhydrolyzable ATP analogues as selective inhibitors of human NPP1: a combined computational/experimental study” (J Med Chem, 2013).

For assay [1], the target named is T1, Ectonucleoside triphosphate diphosphohydrolase 8 (Homo sapiens) (UniProt Q5MY95).
T1 sequence (whole entry): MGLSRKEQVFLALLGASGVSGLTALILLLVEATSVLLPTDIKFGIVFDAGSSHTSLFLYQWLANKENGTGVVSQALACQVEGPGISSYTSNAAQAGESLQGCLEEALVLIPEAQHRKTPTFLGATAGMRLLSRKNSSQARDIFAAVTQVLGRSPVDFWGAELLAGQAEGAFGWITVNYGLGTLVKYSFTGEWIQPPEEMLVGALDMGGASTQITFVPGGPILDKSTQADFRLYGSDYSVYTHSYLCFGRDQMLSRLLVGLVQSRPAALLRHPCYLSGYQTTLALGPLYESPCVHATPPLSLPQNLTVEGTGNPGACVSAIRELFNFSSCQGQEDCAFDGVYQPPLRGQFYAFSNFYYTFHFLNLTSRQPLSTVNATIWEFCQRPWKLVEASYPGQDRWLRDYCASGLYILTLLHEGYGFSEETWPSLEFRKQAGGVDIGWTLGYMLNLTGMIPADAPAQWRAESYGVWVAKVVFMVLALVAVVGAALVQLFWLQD
Briefly: Inhibition of human NTPDase8 assessed as amount of inorganic phosphate released using ATP as the substrate preincubated at 100 uM for 3 mins before substrate addition after 15 mins by malachite green reagent method. A digest of the protocol:
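Crude extracts of COS-7 cells transiently transfected with human NTPDase1, -2, -3 or -8, preincubated 3 min at 37 °C in Tris-Ringer medium pH 7.4 with analogue (final 100 μM). Started with 100 μM ATP, stopped after 15 min with malachite green; released Pi read at 630 nm. ATP alone set as 100%. Mean ± SD of 3−6 experiments in triplicate.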

Assay [2] concerns the target T2, Ectonucleotide pyrophosphatase/phosphodiesterase family member 1 (Homo sapiens) (UniProt P22413).
T2 sequence (whole entry): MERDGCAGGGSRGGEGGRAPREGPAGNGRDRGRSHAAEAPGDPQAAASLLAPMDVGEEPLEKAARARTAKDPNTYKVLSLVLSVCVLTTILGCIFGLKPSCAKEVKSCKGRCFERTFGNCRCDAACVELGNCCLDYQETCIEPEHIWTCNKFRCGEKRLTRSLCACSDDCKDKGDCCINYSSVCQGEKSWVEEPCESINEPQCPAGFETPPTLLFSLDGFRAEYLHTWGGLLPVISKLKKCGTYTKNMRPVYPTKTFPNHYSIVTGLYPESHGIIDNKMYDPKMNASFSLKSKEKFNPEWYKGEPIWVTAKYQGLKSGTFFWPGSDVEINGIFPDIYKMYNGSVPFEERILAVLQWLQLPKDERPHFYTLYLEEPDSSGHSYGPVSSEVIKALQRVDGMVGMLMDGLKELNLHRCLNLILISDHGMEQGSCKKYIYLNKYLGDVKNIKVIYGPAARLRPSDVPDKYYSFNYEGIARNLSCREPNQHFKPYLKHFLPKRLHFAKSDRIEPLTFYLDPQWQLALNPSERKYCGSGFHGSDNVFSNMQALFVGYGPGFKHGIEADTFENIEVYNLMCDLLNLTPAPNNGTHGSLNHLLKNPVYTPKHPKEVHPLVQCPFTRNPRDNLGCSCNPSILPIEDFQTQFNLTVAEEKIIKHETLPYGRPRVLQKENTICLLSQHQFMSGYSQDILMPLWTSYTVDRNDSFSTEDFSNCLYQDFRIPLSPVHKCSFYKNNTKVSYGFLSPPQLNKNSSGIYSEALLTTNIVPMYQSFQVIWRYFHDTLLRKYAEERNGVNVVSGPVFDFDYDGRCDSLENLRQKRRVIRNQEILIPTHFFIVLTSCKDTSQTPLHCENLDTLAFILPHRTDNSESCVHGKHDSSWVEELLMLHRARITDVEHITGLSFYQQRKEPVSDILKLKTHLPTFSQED
Briefly: Inhibition of NPP1 in human HTB-85 cells assessed as production of p-nitrophenol using pnp-TMP at 100 uM measured after 20 mins by spectrophotometry. In kind it is cell-based. Summed up: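 Intact osteocarcinoma HTB85 (SaOS-2) cells in 24-well plates, 0.5 mL incubation mixture, analogue and pnp-TMP each at 100 μM. After 20 min an aliquot was read for p-nitrophenol at 410 nm. Substrate alone set as 100%. Mean ± SD of three experiments in triplicate.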

For assay [3], the target named is T3, Ectonucleotide pyrophosphatase/phosphodiesterase family member 3 (Homo sapiens) (UniProt O14638).
T3 sequence (whole entry): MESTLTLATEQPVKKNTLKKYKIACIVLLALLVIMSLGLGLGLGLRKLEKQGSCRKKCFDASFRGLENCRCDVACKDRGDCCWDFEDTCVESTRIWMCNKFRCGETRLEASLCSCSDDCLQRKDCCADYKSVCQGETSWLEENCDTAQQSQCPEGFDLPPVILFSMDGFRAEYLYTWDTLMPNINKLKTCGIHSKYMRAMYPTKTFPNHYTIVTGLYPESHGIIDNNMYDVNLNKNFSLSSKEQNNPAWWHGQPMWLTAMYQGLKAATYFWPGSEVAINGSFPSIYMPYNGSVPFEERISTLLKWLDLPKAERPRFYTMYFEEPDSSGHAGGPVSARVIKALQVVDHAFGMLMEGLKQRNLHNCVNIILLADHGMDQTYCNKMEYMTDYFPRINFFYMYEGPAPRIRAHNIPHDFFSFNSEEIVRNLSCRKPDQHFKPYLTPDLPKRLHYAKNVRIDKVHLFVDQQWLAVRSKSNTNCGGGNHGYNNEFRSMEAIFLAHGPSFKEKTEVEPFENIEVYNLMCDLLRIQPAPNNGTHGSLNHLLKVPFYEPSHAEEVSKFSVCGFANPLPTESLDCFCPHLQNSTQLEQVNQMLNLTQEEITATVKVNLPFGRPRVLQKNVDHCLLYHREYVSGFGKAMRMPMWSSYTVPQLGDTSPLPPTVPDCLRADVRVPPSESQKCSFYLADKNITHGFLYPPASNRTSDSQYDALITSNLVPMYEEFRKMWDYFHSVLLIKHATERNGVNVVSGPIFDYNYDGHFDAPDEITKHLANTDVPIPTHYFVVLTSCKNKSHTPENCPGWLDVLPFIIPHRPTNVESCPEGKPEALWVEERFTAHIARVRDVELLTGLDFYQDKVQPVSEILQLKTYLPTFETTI
Nature of the assay: Inhibition of human NPP3 expressed in COS7 cells assessed as production of p-nitrophenol using pnp-TMP as the substrate preincubated at 100 uM for 3 mins before substrate addition measured after 15 mins […]. The assay is classed as cell-based. The following applies: COS-7. Summed up: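 Crude extracts of COS-7 cells transiently transfected with human NPP1 or NPP3, preincubated 3 min at 37 °C in 1 mM CaCl2, 140 mM NaCl, 5 mM KCl, 50 mM Tris pH 8.5 with analogue at 100 μM. Reaction started with 100 μM pnp-TMP; p-nitrophenol at 410 nm after 15 min. Activity without analogue set as 100%. Mean ± SD of 3−6 experiments in triplicate.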

With `B[P@](=O)(OC[C@H]1O[C@@H](n2cnc3c(N)ncnc32)[C@H](O)[C@@H]1O)OP(=O)(O)CP(=O)(O)O`, the inhibition in assay [1] was below 18%; in assay [2] it was 41%.

For `CSc1nc(N)c2ncn([C@@H]3O[C@H](COP(=O)(O)C(F)(F)P(=O)(O)O)[C@@H](O)[C@H]3O)c2n1`, the inhibition in assay [3] is 50%; in assay [1], below 18%; in assay [2], 41%.

On to `B[P@@](=O)(OC[C@H]1O[C@@H](n2cnc3c(N)ncnc32)[C@H](O)[C@@H]1O)OP(=O)(O)CP(=O)(O)O`, for which the inhibition in assay [1] was below 18%; in assay [2], 90%.

Regarding `B[P@@](=O)(OC[C@H]1O[C@@H](n2cnc3c(N)nc(SC)nc32)[C@H](O)[C@@H]1O)OP(=O)(O)C(F)(F)P(=O)(O)O`, the inhibition came to 50% in assay [3] and 30% in assay [1].

Consider `B[P@](=O)(OC[C@H]1O[C@@H](n2cnc3c(N)nc(SC)nc32)[C@H](O)[C@@H]1O)OP(=O)(O)CP(=O)(O)O`, for which the inhibition in assay [1] is below 18%; in assay [2], 90%.
